The values that follow come from ChEMBL document CHEMBL4699441, “Identification and Preclinical Evaluation of the Bicyclic Pyrimidine γ-Secretase Modulator BMS-932481” (ACS Med Chem Lett, 2019).

Each structure is given as a SMILES string.

Data set [1] can be described thus: Fraction unbound in human plasma measured after 24 hrs by LC-MS/MS analysis. The format is ADME, cell-free.
A short description of data set [2]: Hepatotoxicity in rat at 100 mg/kg, po administered for 2 week. The format is toxicity, organism-based. The settings on record: in vivo, 336 h, time 2 weeks. A digest of the protocol:
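Rats given oral doses of 10, 30 or 100 mg/kg daily for 2 weeks in a repeat-dose toxicity study.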

Data set [3] can be described thus: Plasma concentration in Harlan Sprague-Dawley rat at 10 mg/kg, po measured after 5 hrs. The format is ADME, organism-based.
Data set [4] can be described thus: Hemodynamic activity in unconscious telemeterized rabbit assessed as increase in blood pressure at >= 10 mg/kg. The format is ADME, organism-based, Oryctolagus cuniculus. The settings on record: in vivo.

In the case of `CNc1nc(Nc2ccc(-n3cnc(C)n3)c(OC)c2)nc2c1CC[C@H]2c1ccc(F)cc1`, the Fu in data set [1] came out at 0.6%. The Activity entry in data set [2] and in data set [4] was “Non-Toxic” in each case. For the same compound, the concentration at 5 h in data set [3] came out at 1400 nM.
